Test results as given in ChEMBL document CHEMBL4257465, “Strigolactones: a plant phytohormone as novel anti-inflammatory agents” (Medchemcomm, 2018).
Active and inactive are the calls of the source. The rule behind the calls is not given here.

What was measured:
RAW264.7 [1] = experiment: Antiinflammatory activity in LPS-induced mouse RAW264.7 cells assessed as TNFalpha levels at 1.25 uM pretreated for 2 hrs followed by LPS stimulation and measured after 12 hrs by ELISA (reference value: 5313.7 +/- 420.9 pg/ml); format: functional
[2] = molecular target: Transcription factor p65 (Mus musculus) (UniProt Q04207); experiment: Inhibition of LPS-induced NFkappaB p65 phosphorylation in mouse RAW264.7 cells after 4 hrs by Western blot analysis; format: cell-based
Sequence of Transcription factor p65 (Mus musculus) (Q04207 whole entry): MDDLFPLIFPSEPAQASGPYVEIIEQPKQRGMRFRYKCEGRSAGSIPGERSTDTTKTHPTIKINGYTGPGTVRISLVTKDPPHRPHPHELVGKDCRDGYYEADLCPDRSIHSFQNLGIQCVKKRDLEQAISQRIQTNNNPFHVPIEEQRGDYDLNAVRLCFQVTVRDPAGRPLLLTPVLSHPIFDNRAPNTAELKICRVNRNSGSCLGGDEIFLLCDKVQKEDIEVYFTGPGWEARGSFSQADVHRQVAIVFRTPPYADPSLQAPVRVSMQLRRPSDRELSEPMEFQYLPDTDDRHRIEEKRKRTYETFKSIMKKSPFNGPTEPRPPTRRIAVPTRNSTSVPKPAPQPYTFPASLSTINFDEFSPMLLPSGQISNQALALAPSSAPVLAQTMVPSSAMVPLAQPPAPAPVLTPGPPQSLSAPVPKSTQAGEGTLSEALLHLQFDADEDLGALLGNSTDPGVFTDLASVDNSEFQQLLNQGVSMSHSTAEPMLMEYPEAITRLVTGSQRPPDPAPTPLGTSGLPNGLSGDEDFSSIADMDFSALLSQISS
Summary of the method: (§1)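 RAW264.7 cells at 2 × 10^6 per well given fresh medium with compound (10, 5, 2.5, 1.25 μM) plus LPS 500 ng mL−1 for 4 h. Lysed in IP buffer with 1 mM PMSF, protein by BCA. Run on 12.5% SDS-PAGE and blotted. Phospho and total ERK1/2 (Thr202/Tyr204), p38 (Thr180/Tyr182), IκBα (Ser32/36) and NF-κB p65 detected by ECL. Mean ± SD, n = 3.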

RAW264.7 [3] = experiment: Antiinflammatory activity in LPS-induced mouse RAW264.7 cells assessed as IL-6 levels at 1.25 uM pretreated for 2 hrs followed by LPS stimulation and measured after 24 hrs by ELISA (reference value: 1966.6 +/- 102.3 pg/ml); format: functional
Summary of the method: (§2)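 RAW264.7 murine macrophages (DMEM, 10% serum, 37 °C, 5% CO2) seeded at 5 × 10^5 cells per well, pretreated 2 h with compound at 10, 5, 2.5 or 1.25 μM (DMSO 0.1% v/v), then LPS (E. coli 0127:B8) 100 ng mL−1 added. Supernatant TNF-α or IL-6 read by mouse ELISA kit after 6, 12 and 24 h. Mean ± SD, n = 3, three independent experiments.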

RAW264.7 [4] = experiment: Antiinflammatory activity in mouse RAW264.7 cells assessed as inhibition of LPS-induced NO production pretreated for 2 hrs followed by LPS stimulation measured after 24 hrs by Griess assay; format: functional, cell-based
Summary of the method: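 RAW264.7 murine macrophages (DMEM, 10% serum, 37 °C, 5% CO2) seeded at 5 × 10^4 cells/well and cultured 18 h. Compounds tested at 1–100 μM (DMSO 0.1% v/v), with LPS (E. coli 0127:B8) at 100 ng mL−1. Supernatant nitrite read with Griess reagent (10 min, room temperature, OD540).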

RAW264.7 [5] = experiment: Antiinflammatory activity in LPS-induced mouse RAW264.7 cells assessed as IL-6 levels at 5 uM pretreated for 2 hrs followed by LPS stimulation and measured after 6 hrs by ELISA (reference value: 472.3 +/- 25.8 pg/ml); format: functional; summary of the method: as §2
RAW264.7 [6] = experiment: Antiinflammatory activity in LPS-induced mouse RAW264.7 cells assessed as TNFalpha levels at 2.5 uM pretreated for 2 hrs followed by LPS stimulation and measured after 12 hrs by ELISA (reference value: 5313.7 +/- 420.9 pg/ml); format: functional
RAW264.7 [7] = experiment: Antiinflammatory activity in LPS-induced mouse RAW264.7 cells assessed as TNFalpha levels at 2.5 uM pretreated for 2 hrs followed by LPS stimulation and measured after 24 hrs by ELISA (reference value: 9653.7 +/- 377.3 pg/ml); format: functional; summary of the method: as §2
RAW264.7 [8] = experiment: Antiinflammatory activity in LPS-induced mouse RAW264.7 cells assessed as TNFalpha levels at 5 uM pretreated for 2 hrs followed by LPS stimulation and measured after 12 hrs by ELISA (reference value: 5313.7 +/- 420.9 pg/ml); format: functional; summary of the method: as §2
Danio rerio = experiment: In-vivo antiinflammatory activity in 4 days post fertilized zebrafish larvae harboring coronilla-eGFP/Lyc-dsRed assessed as reduction in macrophage recruitment to wounded tail at 5 to 20 uM measured after 3 to 6 hrs by fluorescence microscopic analysis; format: functional, organism-based
Summary of the method: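 Double transgenic neutrophil/macrophage reporter larvae (Coronilla-eGFP/Lyc-dsRed), 4 dpf, tail-cut. […] Neutrophils and macrophages gathering at the wound imaged by fluorescence microscopy at 3 and 6 h. 6–8 larvae per group. Uncut larvae serve as blank, untreated cut larvae as control.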

[9] = molecular target: T1, NF-kappa-B inhibitor alpha (Mus musculus) (UniProt Q9Z1E3); experiment: Inhibition of LPS-induced IkappaBalpha phosphorylation in mouse RAW264.7 cells after 4 hrs by Western blot analysis; format: cell-based; summary of the method: as §1
T1 sequence (whole entry): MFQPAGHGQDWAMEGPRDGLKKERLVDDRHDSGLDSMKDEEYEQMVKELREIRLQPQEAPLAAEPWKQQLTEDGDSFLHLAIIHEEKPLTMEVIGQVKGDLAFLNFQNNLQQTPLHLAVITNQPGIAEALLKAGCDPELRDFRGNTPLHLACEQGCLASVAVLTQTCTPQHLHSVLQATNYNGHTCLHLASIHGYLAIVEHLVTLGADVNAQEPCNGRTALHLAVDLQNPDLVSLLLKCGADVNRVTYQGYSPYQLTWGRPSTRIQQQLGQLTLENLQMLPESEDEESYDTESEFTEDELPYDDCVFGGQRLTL

RAW264.7 [10] = experiment: Antiinflammatory activity in LPS-induced mouse RAW264.7 cells assessed as IL-6 levels at 2.5 uM pretreated for 2 hrs followed by LPS stimulation and measured after 12 hrs by ELISA (reference value: 1394 +/- 62.6 pg/ml); format: functional; summary of the method: as §2
[11] = molecular target: MAP kinase p38 (Mus musculus) (UniProt P47811+O08911+Q9WUI1+Q9Z1B7); experiment: Inhibition of LPS-induced p38 MAPK phosphorylation in mouse RAW264.7 cells after 4 hrs by Western blot analysis; format: cell-based; summary of the method: as §1
RAW264.7 [12] = experiment: Antiinflammatory activity in LPS-induced mouse RAW264.7 cells assessed as IL-6 levels at 5 uM pretreated for 2 hrs followed by LPS stimulation and measured after 24 hrs by ELISA (reference value: 1966.6 +/- 102.3 pg/ml); format: functional; summary of the method: as §2
RAW264.7 [13] = experiment: Antiinflammatory activity in LPS-induced mouse RAW264.7 cells assessed as IL-6 levels at 10 uM pretreated for 2 hrs followed by LPS stimulation and measured after 6 hrs by ELISA (reference value: 472.3 +/- 25.8 pg/ml); format: functional; summary of the method: as §2
RAW264.7 [14] = experiment: Antiinflammatory activity in LPS-induced mouse RAW264.7 cells assessed as TNFalpha levels at 1.25 uM pretreated for 2 hrs followed by LPS stimulation and measured after 24 hrs by ELISA (reference value: 9653.7 +/- 377.3 pg/ml); format: functional; summary of the method: as §2
RAW264.7 [15] = experiment: Antiinflammatory activity in LPS-induced mouse RAW264.7 cells assessed as IL-6 levels at 10 uM pretreated for 2 hrs followed by LPS stimulation and measured after 24 hrs by ELISA (reference value: 1966.6 +/- 102.3 pg/ml); format: functional; summary of the method: as §2
RAW264.7 [16] = experiment: Antiinflammatory activity in LPS-induced mouse RAW264.7 cells assessed as IL-6 levels at 10 uM pretreated for 2 hrs followed by LPS stimulation and measured after 12 hrs by ELISA (reference value: 1394 +/- 62.6 pg/ml); format: functional; summary of the method: as §2
RAW264.7 [17] = experiment: Antiinflammatory activity in LPS-induced mouse RAW264.7 cells assessed as TNFalpha levels at 5 uM pretreated for 2 hrs followed by LPS stimulation and measured after 24 hrs by ELISA (reference value: 9653.7 +/- 377.3 pg/ml); format: functional; summary of the method: as §2

SMILES | Activity (RAW264.7 [1]) [pg/mL] | inhibition [2] | Activity (RAW264.7 [3]) [pg/mL] | IC50 (RAW264.7 [4]) [µM] | Activity (RAW264.7 [5]) [pg/mL] | Activity (RAW264.7 [6]) [pg/mL] | Activity (RAW264.7 [7]) [pg/mL] | Activity (RAW264.7 [8]) [pg/mL] | Activity (Danio rerio) | inhibition [9] | Activity (RAW264.7 [10]) [pg/mL] | inhibition [11] | Activity (RAW264.7 [12]) [pg/mL] | Activity (RAW264.7 [13]) [pg/mL] | Activity (RAW264.7 [14]) [pg/mL] | Activity (RAW264.7 [15]) [pg/mL] | Activity (RAW264.7 [16]) [pg/mL] | Activity (RAW264.7 [17]) [pg/mL]
CC1=C[C@H](O/C=C2/C(=O)O[C@@H]3c4ccccc4C[C@H]23)OC1=O | 5303.7 | Dose-dependent effect | 1892.3 | 3.14 | 387.1 | 5186.9 | 9397.7 | 5036.1 | Active | Dose-dependent effect | 1267.7 | Dose-dependent effect | 1499.2 | 302.3 | 9565.4 | 1002.2 | 869 | 9085.5
CC1=C[C@@H](O/C=C2/C(=O)O[C@H]3c4ccccc4C[C@@H]23)OC1=O | 5319.6 | Dose-dependent effect | 1936.5 | 3.51 | 410.3 | 5212.4 | 9444.5 | 5079.1 | Active | Dose-dependent effect | 1296 | Dose-dependent effect | 1561.1 | 340.6 | 9582.9 | 1061.3 | 998.2 | 9318.5
